Data set [1] concerns T47D. Description: Inhibition of hypoxia-induced GLUT1 mRNA expression in human T47D cells at 0.1 uM in presence of 1% O2 for 16 hrs by RT-PCR. The data set is classed as functional. In outline: (§1)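 T47D cells treated under hypoxia (1% O2, 16 h). GLUT-1 or VEGF mRNA measured by quantitative real-time RT-PCR and normalised to 18S rRNA. Reported relative to the normoxic control, mean ± SD, n = 3.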

The target of data set [2] is T1, Hypoxia inducible factors; HIF-1-alpha, HIF-2-alpha (Homo sapiens, UniProt Q16665+Q99814). Description: Inhibition of hypoxia-induced HIF1 activation in human T47D cells in presence of 1% O2 by HRE3-TK-luc reporter assay. The data set is classed as cell-based. In outline: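 T47D cells carrying the pHRE3-TK-Luc reporter, made hypoxic at 1% O2. HIF-1 activation read as luciferase signal over a concentration range, giving IC50. Data are means ± SEM, n = 3.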

The target of data set [3] is T1, Hypoxia inducible factors; HIF-1-alpha, HIF-2-alpha. Description: Inhibition of chemical hypoxia-induced HIF1 activation in human T47D cells in presence of 1, 10-phenanthrolin by HRE3-TK-luc reporter assay. The data set is classed as cell-based. A general note: In a reporter assay the amount or activity of a reporter protein is the signal.
Data set [4] relates to T47D. In words: Inhibition of hypoxia-induced VEGF mRNA expression in human T47D cells at 0.1 uM in presence of 1% O2 for 16 hrs by RT-PCR. In kind it is functional. The essentials: as §1
Data set [5] relates to HUVEC. Description: Cytotoxicity against HUVEC cells. In kind it is cell-based. To be noted: human.
Data set [6] relates to T47D. Description: Inhibition of mitochondrial respiratory chain complex 1 in human T47D cells assessed as decrease in oxygen consumption. The data set is classed as functional, cell-based. The essentials: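 Oxygen consumption measured in T47D cells; mean ± SD of three independent experiments. For complex I, cells were permeabilised with digitonin (30 μM) and respiration started with malate plus pyruvate. Follow-up additions: succinate (complex II substrate), antimycin A, and TMPD/ascorbate to test complexes II–IV.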

The subject of data set [7] is T47D. In words: Inhibition of hypoxia-induced VEGF protein expression in human T47D cells at 0.03 to 0.1 uM in presence of 1% O2. The data set is classed as functional, cell-based. The essentials:
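T47D cells exposed to hypoxia with test agent. Secreted VEGF protein in the conditioned medium measured by ELISA and normalised to cellular protein. Mean + SD, n = 3; p values compared with the hypoxia-induced sample.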

Data set [8] has as its system DU-145. In words: Cytotoxicity against human DU145 cells assessed as suppression of cell proliferation under hypoxic condition after 48 hrs relative to control. In kind it is functional, cell-based. In outline:
(§2)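 Four human tumour lines (T47D, MDA-MB-231, PC-3, DU-145) exposed to acetogenins (1 to 100 nM, half-log steps) or crude extract (0.01 to 1 μg/mL, half-log steps) for 48 h, either normoxic (95% air) or hypoxic (1% O2). Proliferation/viability expressed relative to untreated control. Final solvent below 0.5% (v/v).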

Data set [9] deals with MDA-MB-231. In words: Cytotoxicity against human MDA-MB-231 cells assessed as suppression of cell proliferation under normoxic condition after 48 hrs relative to control. In kind it is functional, cell-based. In outline:
as §2

For data set [10], the system named is PC-3. Description: Cytotoxicity against human PC3 cells assessed as suppression of cell proliferation under normoxic condition after 48 hrs relative to control. In kind it is functional, cell-based. The essentials: as §2
Data set [11] deals with T47D. In words: Cytotoxicity against human T47D cells assessed as suppression of cell proliferation under normoxic condition after 48 hrs relative to control. The data set is classed as functional, cell-based. The essentials:
as §2

Data set [12] concerns T47D. In words: Cytotoxicity against human T47D cells assessed as suppression of cell proliferation under hypoxic condition after 48 hrs relative to control. In kind it is functional, cell-based. In outline:
as §2

The target of data set [13] is T1, Hypoxia inducible factors; HIF-1-alpha, HIF-2-alpha. Description: Inhibition of hypoxia-induced HIF1 activation in human PC3 cells by HRE3-TK-luc reporter assay. In kind it is cell-based. Particulars: PC-3, concentration not given here. The essentials: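 HIF-1 activation in PC-3 cells induced by hypoxia (1% O2) and read with the pHRE3-TK-Luc luciferase reporter. Concentration-response, IC50/EC50 derived. Data are means ± SEM, n = 3.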

For data set [14], the system named is HUVEC. Description: Inhibition of VEGF-induced angiogenesis in HUVEC cells at 0.1 uM by tube formation assay. Particulars: Homo sapiens. In kind it is functional, cell-based.
The subject of data set [15] is T47D. Description: Inhibition of ATP in human T47D cells under hypoxia for 16 hrs at 0.1 to 0.3 uM. In kind it is functional, cell-based.
Data set [16] relates to DU-145. In words: Cytotoxicity against human DU145 cells assessed as suppression of cell proliferation under normoxic condition after 48 hrs relative to control. In kind it is functional, cell-based. The essentials:
as §2

Data set [17] concerns PC-3. In words: Cytotoxicity against human PC3 cells assessed as suppression of cell proliferation under hypoxic condition after 48 hrs relative to control. The data set is classed as functional, cell-based. The essentials:
as §2

In data set [18] the test system is T47D. Description: Inhibition of normoxic human T47D cells at 0.1 uM by tube formation assay. The data set is classed as functional, cell-based. The essentials: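 Conditioned media from T47D cells (normoxic, hypoxic, or hypoxic plus treatment) applied to HUVEC on Matrigel. Tube length and branching points quantified in three random fields, expressed as % of the normoxic-cell medium, mean ± SD.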

For data set [19], the system named is T47D. In words: Inhibition of hypoxia-induced HIF1beta protein subcellular localization in human T47D cells at 0.3 uM by immunofluorescence based assay. The data set is classed as functional, cell-based.
Data set [20] has as its system T47D. In words: Inhibition of hypoxia-induced HIF1beta protein accumulation in nucleus of human T47D cells by Western blot analysis. The data set is classed as functional, cell-based. The essentials: (§3)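 T47D cells exposed to hypoxia (1% O2, 4 h) with or without treatment. Nuclear extracts prepared and probed for HIF-1α and HIF-1β by Western blot.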
In general terms: Immunoblotting shows a protein as a band on a membrane.

Data set [21] relates to T47D. Description: Inhibition of hypoxia-induced HIF1alpha protein accumulation in nucleus of human T47D cells by Western blot analysis. The data set is classed as functional, cell-based. In outline: as §3
Data set [22] has as its system MDA-MB-231. Description: Cytotoxicity against human MDA-MB-231 cells assessed as suppression of cell proliferation under hypoxic condition after 48 hrs relative to control. In kind it is functional, cell-based. The essentials: as §2
The subject of data set [23] is T47D. Description: Inhibition of mitochondrial respiratory chain complex in human T47D cells assessed as decrease in oxygen consumption in presence of rotenone and succinate complex 1 substrate. In kind it is functional, cell-based. In outline:
(§4)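 Oxygen consumption measured in T47D cells permeabilized with digitonin (30 μM). Complex I respiration started with malate plus pyruvate. Rotenone was added as complex I blocker, then succinate (complex II substrate). Antimycin A was added to block complex III, then TMPD plus ascorbate (complex IV substrates) to restart respiration. Sample added at 0.3 μM.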

The test system of data set [24] is T47D. Description: Inhibition of mitochondrial respiratory chain complex in human T47D cells assessed as decrease in oxygen consumption in presence of antimycin A complex 3 inhibitor. The data set is classed as functional, cell-based. In outline:
as §4

The test system of data set [25] is MDA-MB-231. Description: Cytotoxicity against human MDA-MB-231 cells assessed as suppression of cell proliferation under normoxic condition at 100 nM after 6 days relative to control. In kind it is functional.
The subject of data set [26] is T47D. Description: Inhibition of mitochondrial respiratory chain complex 4 in human T47D cells assessed as decrease in oxygen consumption at 0.3 uM. In kind it is functional, cell-based. The essentials: as §4
In data set [27] the test system is T47D. In words: Cytotoxicity against human T47D cells assessed as suppression of cell proliferation under normoxic condition at 10 nM after 6 days relative to control. The data set is classed as functional.
Data set [28] concerns T47D. In words: Inhibition of mitochondrial respiratory chain complex 2 in human T47D cells assessed as decrease in oxygen consumption at 0.3 uM. In kind it is functional, cell-based. The essentials:
as §4

In data set [29] the test system is PC-3. In words: Cytotoxicity against human PC3 cells assessed as suppression of cell proliferation under normoxic condition at 100 nM after 6 days relative to control. The data set is classed as functional.
The subject of data set [30] is T47D. Description: Inhibition of mitochondrial respiratory chain complex 3 in human T47D cells assessed as decrease in oxygen consumption at 0.3 uM. The data set is classed as functional, cell-based. In outline: as §4
Data set [31] concerns DU-145. In words: Cytotoxicity against human DU145 cells assessed as suppression of cell proliferation under normoxic condition at 100 nM after 6 days relative to control. In kind it is functional.
Data set [32] concerns T47D. Description: Inhibition of mitochondrial respiratory chain complex in human T47D cells assessed as decrease in oxygen consumption in presence of TMPD and ascorbate complex 4 substrate. In kind it is functional, cell-based. The essentials: as §4

Molecules are shown by their SMILES. Active and inactive are the calls of the source. The rule behind the calls is not given here.

For `CCCCCCCCCCCC[C@@H](O)[C@H]1CC[C@H]([C@H](O)CCCC[C@H](O)CCCCC[C@@H](O)CC2=CC(C)OC2=O)O1` (stereo in doubt; 2) [ANNONACIN], the inhibition (as a rule, the percentage by which the read-out fell short of the control) at 0.1 µM in data set [1] was found to be 72%; in data set [4], 64%. Further, the IC50 (commonly the concentration that gives 50% inhibition) in [2] is 13 nM; in data set [3], over 1000 nM. Further, in data set [5], the Activity entry was “Non-toxic”.

In the case of `C=C(C)[C@H]1Cc2c(ccc3c2O[C@@H]2COc4cc(OC)c(OC)cc4[C@@H]2C3=O)O1`, the inhibition result in [6] is “Dose-dependent effect”.

With `CCCCCCCCCCCC[C@@H](O)[C@H]1CC[C@H]([C@H](O)CCCC[C@H](O)CCCCC[C@@H](O)CC2=CC(C)OC2=O)O1` (stereo in doubt; 2), the inhibition entry in data set [7], in data set [14] and in data set [19] was “Active” each time. In addition, the outcome in [8], in data set [9], in [10], in data set [11], in [12] and in data set [16] was inactive. Also, the result in data set [17] and in data set [22] was inactive. Besides, the values for the inhibition entry in data set [6], in data set [13] and in data set [21] were “Dose-dependent effect”, 50% and “Dose-dependent effect”, respectively. Also, the inhibition result in data set [15], in [18] and in [20] was “inactive” in each case.

For the compound `CCCCCCCCCCCC[C@@H](O)[C@H]1CC[C@H]([C@H](O)CCCC[C@H](O)CCCCC[C@@H](O)CC2=CC(C)OC2=O)O1` (stereo in doubt; 3), the result in data set [8], in [9], in data set [10], in data set [11], in data set [12] and in [16] was inactive. Moreover, the result in [17] and in [22] was inactive. In addition, in [13], the inhibition is 50%. In data set [15], the inhibition result is “inactive”.

Take `CCCCCCCCCCCC[C@@H](O)[C@H]1CC[C@H]([C@H]2CC[C@H]([C@H](O)CCC(O)CCCCCC(O)CC3=CC(C)OC3=O)O2)O1` (stereo not given in full): the inhibition entry in data set [7], in data set [14] and in [19] was “Active” each time. For the same compound, the inhibition at 0.1 µM in [1] is 80%; in [4], 62%. Besides, the inhibition entry in data set [23], in [24], in data set [26], in data set [28], in data set [15] and in data set [18] was “inactive” in each case. The inhibition result in data set [20], in [30] and in [32] was “inactive” each time. Moreover, the result in [8], in data set [9], in data set [10], in [11], in [12] and in data set [16] was inactive. In addition, the outcome in data set [17] and in data set [22] was inactive. Moreover, the IC50 in data set [2] is 12 nM; in data set [3] it was over 1000 nM. Also, the inhibition entry in data set [6] is “Dose-dependent effect”; in data set [13] it was 50%; in data set [21], “Dose-dependent effect”. Also, the Activity in [25] is listed as under 30%; in data set [27], 50%; in [29] it was under 30%; in data set [5], “Non-toxic”; in data set [31], under 30%.

`CCCCCCCCCCCC[C@@H](O)[C@H]1CC[C@H]([C@H](O)CCCC[C@H](O)CCCCC[C@@H](O)CC2=CC(C)OC2=O)O1` (stereo in doubt; 3) [ANNONACIN]: the Activity in data set [25] is recorded as under 30%; in data set [27], 50%; in data set [29], under 30%; in [31] it was under 30%. The concentration for half-maximal inhibition (IC50) in [3] is over 1000 nM.

The record behind these values is ChEMBL document CHEMBL1157797, “The alternative medicine pawpaw and its acetogenin constituents suppress tumor angiogenesis via the HIF-1/VEGF pathway” (J Nat Prod, 2010).
